Data as given in PubChem BioAssay AID623919 (The Scripps Research Institute Molecular Screening Center, 2012).
Active and inactive are the calls of the source.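 Rule for the calls: active = recombination in E. coli crosses cut more than 4-fold against the solvent-only control; inactive = cut of 4-fold or less.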

What follows are molecules tested on E. coli V66 Hfr conjugational recombination, colony counts (assay: Hfr conjugational cross recombinant frequency reduction – V66 E. coli, colony formation, powder samples, 100 µM, counter-screen for AddAB inhibitor project, late-stage follow-up (AID 623919)). Conditions: at 100 µM; hits give high values.
How it was run: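 Material: E. coli V66 recipient with Hfr donor / Times: 1 h recipient growth with compound, then 30 min mating / Probe or stimulus: Hfr donor, 1:10 donor-to-recipient / Compound dosing: single 100 µM dose / Medium: LB broth / Signal: differential plating colony counts / Control set: DMSO-only culture / Replicates: duplicates / Read-out basis: fold reduction in recombinant frequency versus DMSO, viability-adjusted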

With `C=CCn1c(Sc2ncc([N+](=O)[O-])s2)n[nH]c1=O` as the molecule, how does the fold reduction of recombination read?
Its fold reduction of recombination is 900.

`Cc1ccc(C(=O)Nc2sc3c(c2C#N)CCCCC3)o1` was tested. Which fold reduction of recombination did it give?
Its fold reduction of recombination is 3 (inactive).

With `CC(=O)Nc1ccc2nc(NC(=O)c3ccc([N+](=O)[O-])o3)sc2c1` as the molecule, how does the fold reduction of recombination read?
The fold reduction of recombination was 2 (inactive).

`N#Cc1c(NC(=O)c2ccc([N+](=O)[O-])o2)sc2c1CCCC2` was tested. Which fold reduction of recombination did it give?
The fold reduction of recombination was 1 (inactive).

`O=C(Nc1ccc(N2CCOCC2)cc1)c1ccc([N+](=O)[O-])o1` was tested. Which fold reduction of recombination did it give?
Its fold reduction of recombination is 2 (inactive).

How did the fold reduction of recombination turn out when `CCn1cc(C(=O)O)c(=O)c2cnc(N3CCN(C(=S)NC(=O)c4cccnc4)CC3)nc21` was run?
Its fold reduction of recombination is 1 (inactive).

`N#Cc1c(NC(=O)c2ccc(-c3ccccc3[N+](=O)[O-])o2)sc2c1CCCC2` was tested. Which fold reduction of recombination did it give?
The fold reduction of recombination was 1 (inactive).

How did the fold reduction of recombination turn out when `CC1(C)Cc2c(sc(NC(=O)c3ccco3)c2C#N)CO1` was run?
The fold reduction of recombination was 2 (inactive).

Which fold reduction of recombination does the source give for `CCn1cc(C(=O)O)c(=O)c2cnc(N3CCN(C(=S)Nc4ccccc4Cl)CC3)nc21` here?
The fold reduction of recombination was 1 (inactive).

`Cc1ccc(C(=O)Nc2sc3c(c2C#N)CCC3)o1` was tested. Which fold reduction of recombination did it give?
The fold reduction of recombination was 2 (inactive).

`CCn1cc(C(=O)O)c(=O)c2cnc(N3CCNCC3)nc21` was tested. Which fold reduction of recombination did it give?
Its fold reduction of recombination is 50.

Which fold reduction of recombination does the source give for `CC1CCc2c(sc(NC(=O)c3ccc([N+](=O)[O-])o3)c2C#N)C1` (stereo not drawn) here?
The fold reduction of recombination was 2 (inactive).

`CCn1cc(C(=O)O)c(=O)c2cnc(N3CCN(C(=S)Nc4ccccc4)CC3)nc21` was tested. Which fold reduction of recombination did it give?
Its fold reduction of recombination is 1 (inactive).

How did the fold reduction of recombination turn out when `CCn1cc(C(=O)O)c(=O)c2cnc(N3CCN(C(=S)NC(=O)c4ccccc4Cl)CC3)nc21` was run?
The fold reduction of recombination was 2 (inactive).

For `CCn1cc(C(=O)O)c(=O)c2cnc(N3CCN(C(=S)Nc4ccccc4F)CC3)nc21`, which fold reduction of recombination is on record?
The fold reduction of recombination was 2 (inactive).

How did the fold reduction of recombination turn out when `CCn1cc(C(=O)O)c(=O)c2cnc(N3CCN(C(=S)NC(C)c4ccccc4)CC3)nc21` (stereo not drawn) was run?
The fold reduction of recombination was 1.5 (inactive).

With `CCn1cc(C(=O)O)c(=O)c2cc(F)c(N3CCN(C(=S)Nc4cccc(C(F)(F)F)c4)CC3)cc21` as the molecule, how does the fold reduction of recombination read?
The fold reduction of recombination was 350.

With `Nc1c(NC(=O)c2ccc([N+](=O)[O-])o2)sc2c1CCCC2` as the molecule, how does the fold reduction of recombination read?
Its fold reduction of recombination is 1 (inactive).

How did the fold reduction of recombination turn out when `CCn1cc(C(=O)O)c(=O)c2cnc(N3CCN(C(=O)Nc4ccccc4)CC3)nc21` was run?
The fold reduction of recombination was 1 (inactive).

With `O=C(Nc1ncccn1)c1ccc([N+](=O)[O-])o1` as the molecule, how does the fold reduction of recombination read?
Its fold reduction of recombination is 20.

For `O=C(NCc1cccnc1)c1ccc([N+](=O)[O-])o1`, which fold reduction of recombination is on record?
Its fold reduction of recombination is 18.5.

`N#Cc1c(NC(=O)c2ccccc2C(=O)O)sc2c1CCCC2` was tested. Which fold reduction of recombination did it give?
The fold reduction of recombination was 1 (inactive).

Which fold reduction of recombination does the source give for `CCn1cc(C(=O)O)c(=O)c2cnc(N3CCN(C(=S)NCc4ccccc4)CC3)nc21` here?
Its fold reduction of recombination is 1 (inactive).

With `CCn1cc(C(=O)O)c(=O)c2cnc(N3CCN(C(=S)Nc4ccccc4OC)CC3)nc21` as the molecule, how does the fold reduction of recombination read?
Its fold reduction of recombination is 1.5 (inactive).

`NC(=O)c1ccsc1NC(=O)COC(=O)c1ccc([N+](=O)[O-])o1` was tested. Which fold reduction of recombination did it give?
The fold reduction of recombination was 1.6 (inactive).

How did the fold reduction of recombination turn out when `CCn1cc(C(=O)O)c(=O)c2cnc(N3CCN(C(=S)Nc4ccccc4C)CC3)nc21` was run?
Its fold reduction of recombination is 1 (inactive).

`Cc1sc(NC(=O)c2ccc(Br)o2)c(C#N)c1C` was tested. Which fold reduction of recombination did it give?
Its fold reduction of recombination is 1.5 (inactive).

Which fold reduction of recombination does the source give for `N#Cc1c(NC(=O)c2ccco2)sc2c1CCC2` here?
Its fold reduction of recombination is 1 (inactive).

How did the fold reduction of recombination turn out when `O=C(OCC(=O)c1cccs1)c1ccc([N+](=O)[O-])o1` was run?
The fold reduction of recombination was 2.1 (inactive).

With `Cc1ccc2nc(/C(C#N)=C\c3ccc([N+](=O)[O-])o3)[nH]c2c1` as the molecule, how does the fold reduction of recombination read?
Its fold reduction of recombination is 3 (inactive).

`CCn1cc(C(=O)O)c(=O)c2cnc(N3CCN(C(=S)Nc4cccc(C(F)(F)F)c4)CC3)nc21` was tested. Which fold reduction of recombination did it give?
Its fold reduction of recombination is 6.

`N#Cc1c(NC(=O)c2ccccc2)sc2c1CCC2` was tested. Which fold reduction of recombination did it give?
The fold reduction of recombination was 1 (inactive).

How did the fold reduction of recombination turn out when `CCn1cc(C(=O)O)c(=O)c2cnc(N3CCN(C(=S)NC4CC5CCC4C5)CC3)nc21` (stereo not drawn) was run?
Its fold reduction of recombination is 1 (inactive).

Which fold reduction of recombination does the source give for `N#Cc1c(NC(=O)c2ccc([N+](=O)[O-])o2)sc2c1CCC2` here?
The fold reduction of recombination was 3 (inactive).

For `CCn1cc(C(=O)O)c(=O)c2cnc(N3CCN(C(=S)Nc4ccc(F)cc4)CC3)nc21`, which fold reduction of recombination is on record?
The fold reduction of recombination was 1 (inactive).

How did the fold reduction of recombination turn out when `O=C(Nc1cccc(NC(=O)c2ccccc2Cl)c1)c1ccc([N+](=O)[O-])o1` was run?
Its fold reduction of recombination is 2 (inactive).

For `CCn1cc(C(=O)O)c(=O)c2cnc(N3CCN(C(=S)NC(=O)c4ccco4)CC3)nc21`, which fold reduction of recombination is on record?
Its fold reduction of recombination is 1 (inactive).

With `CCn1cc(C(=O)O)c(=O)c2cnc(N3CCN(C(=S)Nc4ccc(Cl)cc4)CC3)nc21` as the molecule, how does the fold reduction of recombination read?
Its fold reduction of recombination is 1 (inactive).

For `CC1CCc2c(sc(NC(=O)c3ccc([N+](=O)[O-])o3)c2N)C1` (stereo not drawn), which fold reduction of recombination is on record?
The fold reduction of recombination was 2 (inactive).

For `N#Cc1c(NC(=O)c2cnccn2)sc2c1CCCC2`, which fold reduction of recombination is on record?
The fold reduction of recombination was 1 (inactive).

With `N#Cc1c(NC(=O)c2cccc(F)c2)sc2c1CCCC2` as the molecule, how does the fold reduction of recombination read?
The fold reduction of recombination was 1 (inactive).

`CCn1cc(C(=O)O)c(=O)c2cnc(N3CCN(C(=S)NC(=O)c4cccc(C)c4)CC3)nc21` was tested. Which fold reduction of recombination did it give?
Its fold reduction of recombination is 1 (inactive).

How did the fold reduction of recombination turn out when `CCn1cc(C(=O)O)c(=O)c2cnc(N3CCN(C(=S)Nc4ccc5c(c4)OCO5)CC3)nc21` was run?
Its fold reduction of recombination is 1 (inactive).

Which fold reduction of recombination does the source give for `C=CCNC(=S)N1CCN(c2ncc3c(=O)c(C(=O)O)cn(CC)c3n2)CC1` here?
Its fold reduction of recombination is 1.5 (inactive).

`Cc1cccnc1NC(=O)c1ccc([N+](=O)[O-])o1` was tested. Which fold reduction of recombination did it give?
The fold reduction of recombination was 3 (inactive).

How did the fold reduction of recombination turn out when `CCn1cc(C(=O)O)c(=O)c2cnc(N3CCN(C(=S)NC)CC3)nc21` was run?
Its fold reduction of recombination is 1 (inactive).

For `CCn1cc(C(=O)O)c(=O)c2cnc(N3CCN(C(=S)Nc4ccc5c(c4)OCCO5)CC3)nc21`, which fold reduction of recombination is on record?
The fold reduction of recombination was 1 (inactive).

For `N#Cc1c(NC(=O)C2CC=CCC2C(=O)O)sc2c1CCC2` (stereo not drawn), which fold reduction of recombination is on record?
The fold reduction of recombination was 1 (inactive).
